Shown are actives, neighbours in structure and some others; about 2.5% of the full set was active somewhere.
EWS-Fli inh: EWS/Fli transcriptional activity inhibition. AID 651661. A673 NR0B1-luciferase reporter, viability-normalised. inhibition, % at 12.6 µM. actives 0.67% (n = 350,000);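 active means mean inhibition of at least 50% after viability correction, with every replicate also passing that limit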;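 further: firefly luciferase signal divided by Alamar Blue viability fluorescence both relative to DMSO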
Glyco luc inh: N-linked glycosylation inhibition; reporter increase, % at 12.5 µM; D54 ERlucT glycosylation luciferase reporter, 24 h; percent of 100 nM tunicamycin response; actives 0.23% (n = 360,000);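 active means mean luciferase reporter signal, scaled so untreated is 0 and the glycosylation-blocking control 100, at or above a set limit in every replicate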;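 further: luciferase carries N-glycosylation sites so blocking glycosylation raises the light; 0% = median of neutral control wells and 100% = median of 100 nM tunicamycin wells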
AF4-AF9 inh: MLL-AF4/AF9 protein interaction inhibition; AlphaScreen, biotin-AF4 peptide binding to FLAG-AF9; AID 651704; actives 0.47% (n = 350,000); inhibition, % at 10 µM;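 active means every replicate reaching a set inhibition limit, whatever the replicate mean, cut at about 25% in these data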;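 further: 0% = plate neutral control median and 100% = total signal loss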
Target sequence (P42568 whole entry, looked up): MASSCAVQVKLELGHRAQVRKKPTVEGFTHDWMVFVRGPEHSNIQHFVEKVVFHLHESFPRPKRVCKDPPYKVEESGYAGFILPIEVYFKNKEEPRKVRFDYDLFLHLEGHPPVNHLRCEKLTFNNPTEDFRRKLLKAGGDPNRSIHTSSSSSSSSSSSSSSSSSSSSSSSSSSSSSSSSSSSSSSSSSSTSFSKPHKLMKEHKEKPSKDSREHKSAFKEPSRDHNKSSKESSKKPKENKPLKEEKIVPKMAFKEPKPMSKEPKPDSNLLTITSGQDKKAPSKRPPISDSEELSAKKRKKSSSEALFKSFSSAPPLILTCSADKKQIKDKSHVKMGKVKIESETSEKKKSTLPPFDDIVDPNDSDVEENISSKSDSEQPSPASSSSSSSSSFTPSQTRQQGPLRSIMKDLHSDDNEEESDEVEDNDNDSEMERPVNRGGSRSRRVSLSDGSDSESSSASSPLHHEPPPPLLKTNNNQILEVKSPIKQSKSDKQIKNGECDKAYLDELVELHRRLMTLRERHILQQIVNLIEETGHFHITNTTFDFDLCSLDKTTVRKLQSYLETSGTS
PAX8 reporter: inhibitors of PAX8 transcriptional activity in RMG-I cells; AID 652154; RMG-I TPO-luciferase reporter, SteadyGlo, 24 h; inhibition, % at 12.6 µM; actives 1.2% (n = 360,000);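 active means mean replicate inhibition at least 60% with every replicate also reaching 60%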;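 further: luciferase light reporting Pax8 driven TPO promoter activity; plate controls were median of neutral control wells for no effect and mitoxantrone controls for full effect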
Env fusion inh: blocks HIV Env-driven cell-cell fusion. actives 1.1% (n = 360,000). AID 651610. HeLa-JRFL Env/CEM21 cell fusion, luciferase. inhibition, % at 12.3 µM;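 active means mean replicate inhibition score of at least 50 and every replicate individually at or above 50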;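 further: 0% = plate neutral controls and 100% = maraviroc near 300 nM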
FN deposition inh: fibronectin deposition inhibition | AH1F fibroblasts, Alexa488-fibronectin deposition fluorescence, overnight | inhibition, % at 12.6 µM | AID 743247 | actives 0.086% (n = 350,000);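 active means mean inhibition across replicates of 30% or more, regardless of how many single replicates reach that level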;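 further: positive control wells lacked labelled fibronectin entirely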
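material = AH1F fibroblast monolayer depositing Alexa488-labelled fibronectin into matrix | amount = 10000 AH1F cells/well | buffer or medium = DMEM plus 2% serum, read in PBS | incubation = 1 h cell adhesion before compound, then overnight fibronectin incubation | detection = fluorescence at 485 nm excitation, 525 nm emission | evaluation = percent inhibition as loss of matrix-bound fibronectin fluorescence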
An asterisk follows results filed as active; i = inactive; ? = inconclusive; . = no result shown; [ ] = another dose, or the depositor's remark.

SMILES	EWS-Fli inh	Glyco luc inh	AF4-AF9 inh	PAX8 reporter	Env fusion inh	FN deposition inh
Cc1noc(C)c1S(=O)(=O)N(C)C[C@@H]1Oc2ccc(NC(=O)Nc3cccc4ccccc34)cc2CC(=O)N([C@H](C)CO)C[C@H]1C	-1.0	.	-1.0	-9.8	0.9[16.7 µM]	2.5
C=CS(=O)(=O)N(Cc1ccccc1Br)[C@H](CO)Cc1ccccc1	-7.4	-1.6	-2.3	21.1	49.9	7.7
CN(C)CCCNC(=O)[C@H]1[C@H](CO)[C@H]2Cn3c(ccc(-c4ccccc4)c3=O)[C@@H]1N2C	-3.0	.	-1.1	-12.6	.	.
C[C@@H]1CCCCO[C@H](CN(C)CC2CC2)[C@@H](C)CN([C@H](C)CO)C(=O)c2cc(NC(=O)Nc3cccc4ccccc34)ccc2O1	-2.3	.	.	-3.7	-7.1[16.7 µM]	.
CC1C/C(=C/c2ccncc2)C(=O)/C(=C/c2ccncc2)C1 (stereo not drawn)	78.0*	-22.0	-20.4	85.3*	81.4*	16.7
CC(C)(C)CC(C)(C)N=C1Nc2ccccc2NC12C[C@H]1CCC(=O)N3CC[C@@H](C2)[C@@H]13 (stereo partly drawn)	-6.1	-0.1	28.2*	-5.4	-64.3	8.6
Cc1ccc(NC(=O)CCNC(=O)c2ccc(Br)cc2)nc1	.	2.7	-2.2	-23.5	12.8	.
O=S(=O)(Nc1cccc2ccccc12)c1ccccc1	-51.9	2.3	0.1	25.8	7.4	-2.7
COc1cc(-c2c(-c3cc(OC)c(OC)c(OC)c3)noc2C)ccc1F	65.8*	.	-6.6	87.8*	68.1*	-0.3
Cc1cc(=O)c2ccccc2[nH]1	.	-0.2	.	0.0	-76.7	-4.2
CCOC(=O)OC[C@@H]1[C@@H]2NC(=O)N(C)[C@@]1(COCc1ccc(OC)cc1)Oc1ccccc12	17.4	.	-0.3	16.9	-2.5[16.7 µM]	.
COc1ccc(S(=O)(=O)Nc2ccc3c(c2)C(=O)N([C@@H](C)CO)C[C@H](C)[C@H](CN(C)C(=O)NC(C)C)OCCCC[C@@H](C)O3)cc1	-2.7	.	-5.2	-26.1	67.5*[16.7 µM]	.
CCOc1ccc(-c2c[n+]3c(n2-c2ccccc2)CCCCC3)cc1	28.2	-2.0	-2.9	80.1*	40.8	-5.1
COc1ccccc1/C=C1\SC(=S)N(CCC(=O)Nc2cccc(O)c2)C1=O	3.1	-0.6	6.5	15.6	69.7*	0.7
CC(=O)N(C)C[C@@H]1Oc2ncc(C#C[C@H](C)O)cc2C(=O)N([C@@H](C)CO)C[C@H]1C	-13.6	.	-5.9	.	-6.7[16.7 µM]	2.3
CCCNC(=O)Nc1ccc2c(c1)C(=O)N(C)[C@H]1CC[C@@H](CC(=O)OC)O[C@@H]1CO2	1.5	.	0.0	25.3	.	-5.4
CCCC(=O)Nc1ccc2c(c1)OC[C@H](C)N(Cc1ccncc1)C[C@H](C)[C@H](OC)CN(C)C2=O	6.3	.	-1.1	.	63.5*[16.7 µM]	3.0
C[C@H](CO)N1C[C@H](C)[C@H](CN(C)C(=O)c2ccccc2)OCCCC[C@H](C)Oc2ccc(NS(=O)(=O)c3ccccc3)cc2C1=O	1.1	.	-0.1	8.2	-154.0[16.7 µM]	-16.6
CCCc1cc(C(=O)NCc2ccc(OC)cc2)no1	-28.7	-0.6	7.9	-83.2	84.5*	1.7
COc1cccc(-c2nc(N3CCN(C)CC3)c3ccccc3n2)c1O	6.2	129.3*	19.7	-55.4	-61.9	7.4
CCCCn1c(=N)n(CC(=O)c2ccc(Br)s2)c2ccccc21	62.9*	-10.7	2.8	71.5*	24.3	-0.2
CNC[C@@H]1Oc2ccc(NS(=O)(=O)c3cn(C)cn3)cc2CC(=O)N([C@H](C)CO)C[C@H]1C	1.0	.	-3.3	-8.5	14.3[16.7 µM]	6.0
COc1ccc(/C=N/NC(=O)C(=O)N2CCCCCC2)cc1	3.2	2.8	-1.2	-10.7	-2.0	4.5
CCCC(=O)Nc1ccc2c(c1)OC[C@@H](C)N(CCc1ccccc1)C[C@H](C)[C@@H](OC)CN(C)C2=O	0.9	.	.	.	.	7.6
C[C@H]1CN([C@@H](C)CO)C(=O)c2cccc(NC(=O)CCCCCC(=O)Nc3ccccc3N)c2O[C@@H]1CN(C)Cc1ccc(Oc2ccccc2)cc1	31.9	.	-0.3	?	.	.
SMILES	EWS-Fli inh	Glyco luc inh	AF4-AF9 inh	PAX8 reporter	Env fusion inh	FN deposition inh
COc1ccc2c(c1)/C(=C\c1cccc(/C=C3/C(=O)Nc4ccc(OC)cc43)n1)C(=O)N2	66.6*	-13.6	-13.4	27.3	i	-2.8
CN(C)CCNc1ccc(CO)c2sc3ccc(O)cc3c(=O)c12	43.1	-7.3	15.0	95.8*	-84.3	-0.3
O=C(Cc1ccccn1)N1CC2(C1)[C@@H](c1ccccc1)[C@@H](CO)N2C(=O)c1ccccc1	1.9	.	0.4	.	.	-16.4
C[C@H](CO)N1C[C@H](C)[C@H](CN(C)S(=O)(=O)c2ccc(Cl)cc2)OCCCC[C@H](C)Oc2ccc(NS(=O)(=O)c3ccc(F)cc3)cc2C1=O	3.1	.	-2.7	81.1*	-85.5[16.7 µM]	0.7
CCCCCCCn1c2c(c(=N)c3ccccc31)CCC2	58.1*	6.8	4.1	100.4*	44.8	-14.1
O=[N+]([O-])c1ccc(C=CC=Cc2ccccc2)cc1	-62.8	-2.6	0.3	-192.9	-31.7	-2.7
C[C@H]1CCCCO[C@H](CN(C)S(=O)(=O)c2ccc(F)cc2)[C@@H](C)CN([C@@H](C)CO)C(=O)c2cc(NS(=O)(=O)c3ccc(Cl)cc3)ccc2O1	7.4	.	1.2	89.0*	10.9[16.7 µM]	-3.9
O=C(Nc1sc2c(c1C(=O)O)CCCC2)c1ccc(F)cc1	-352.1	-2.0	1.2	15.7	-39.1	-4.0
Cc1cc(NCCCOC(C)C)n2c(nc3ccccc32)c1C#N	3.9	-0.6	-2.1	2.5	0.1	5.2
CC(C)NC(=O)N(C)C[C@@H]1Oc2ccc(NC(=O)CCN3CCOCC3)cc2C(=O)N([C@@H](C)CO)C[C@H]1C	9.1	.	-13.0	-12.7	9.1[16.7 µM]	.
CCCNC(=O)N1CC2(CN(Cc3nccs3)C2)c2c([nH]c3cc(OC)ccc23)[C@H]1CO	0.4	.	2.8	.	.	.
COc1ccc(N(C(=O)CCl)C(C(=O)NC2CCCCC2)c2cccnc2)cc1 (stereo not drawn)	.	20.7	.	113.1*	51.4*	1.7
CN(C[C@H](Cc1ccccc1)N(C[C@H](Cc1ccccc1)N(CCc1cc(C(F)(F)F)cc(C(F)(F)F)c1)N=O)N=O)N=O	-11.0	-12.0	-4.6	-12.9	56.1*	19.3
